Source: ChEMBL document CHEMBL1124629, “Syntheses and biological activities of 13-substituted avermectin aglycons” (J Med Chem, 1989)

Columns and labels:
[1] = Displacement of ivermectin from avermectin receptor of Caenorhabditis elegans
Method in brief: (§1)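 Competitive binding with [22,23-3H2]ivermectin as radioligand, displaced from an avermectin receptor preparation derived from the free-living nematode Caenorhabditis elegans.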

Tetranychus urticae [2] = assay: Antiparasitic activity against two-spotted spider mite Tetranychus urticae on bean plants; assay type: functional
Method in brief: (§2)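 Two-spotted spider mite (Tetranychus urticae) infesting bean plants treated with test compound.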

Spodoptera eridania [3] = assay: Antiparasitic activity against southern army worm Spodoptera eridania; assay type: functional
Method in brief: (§3)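 Neonate southern armyworm (Spodoptera eridania) larvae placed on bean leaves treated with test compound.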

[4] = system: Trichostrongylus colubriformis; assay: Antiparasitic activity against sheep parasite Trichostrongylus colubriformis; settings: in gerbil
[5] = Binding radioligand; design: species or system Caenorhabditis elegans; method in brief: as §1
Spodoptera eridania [6] = assay: Antiparasitic activity against Southern army worm; assay type: functional; method in brief: as §3
Tetranychus urticae [7] = assay: Antiparasitic activity against Tetranychus urticae; assay type: functional; method in brief: as §2
[8] = system: Trichostrongylus colubriformis; assay: Antiparasitic activity against Trichostrongylus colubriformis; assay type: functional
Method in brief: (§4)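 Sheep nematode Trichostrongylus colubriformis tested in vivo in a gerbil infection model.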

[9] = system: Trichostrongylus colubriformis; assay: Antiparasitic activity against sheep parasite Trichostrongylus colubriformis; assay type: functional; method in brief: as §4

| Molecule | Ki [1] | Ki [5] | ED90 (Tetranychus urticae [2]) | ED90 (Spodoptera eridania [3]) | ED90 [4] | ED90 (Spodoptera eridania [6]) | ED90 (Tetranychus urticae [7]) | ED90 [8] | ED90 [9] |
| --- | --- | --- | --- | --- | --- | --- | --- | --- | --- |
| CC[C@H](C)[C@H]1O[C@]2(CC[C@@H]1C)C[C@@H]1C[C@@H](C/C=C(\C)[C@H](O)[C@@H](C)/C=C/C=C3\CO[C@@H]4[C@H](O)C(C)=C[C@@H](C(=O)O1)[C@]34O)O2 | 2 nM |  | 0.05 p.p.m. | >8 p.p.m. | < 0.5 mg/kg |  |  |  |  |
| CC[C@H](C)[C@H]1O[C@]2(CC[C@@H]1C)C[C@@H]1C[C@@H](C/C=C(C)/C(=N\OC)[C@@H](C)/C=C/C=C3\CO[C@@H]4[C@H](O)C(C)=C[C@@H](C(=O)O1)[C@]34O)O2 |  | 0.3 nM | 0.05 p.p.m. | 0.5 p.p.m. | < 0.1 mg/kg |  |  |  |  |
| CC[C@H](C)[C@H]1O[C@]2(CC[C@@H]1C)C[C@@H]1C[C@@H](C/C=C(C)/C=C(C)\C=C\C=C3/CO[C@@H]4[C@H](O)C(C)=C[C@@H](C(=O)O1)[C@]34O)O2 | 0.8 nM |  | >6.25 p.p.m. | >1 p.p.m. | > 2.5 mg/kg |  |  |  |  |
| CC[C@H](C)[C@H]1O[C@]2(CC[C@@H]1C)C[C@@H]1C[C@@H](C/C=C(\C)[C@@H](N)[C@@H](C)/C=C/C=C3\CO[C@@H]4[C@H](O)C(C)=C[C@@H](C(=O)O1)[C@]34O)O2 | > 100 nM |  | >0.1 p.p.m. | >1 p.p.m. | 0.5 mg/kg |  |  |  |  |
| CC[C@H](C)[C@H]1O[C@]2(CC[C@@H]1C)C[C@@H]1C[C@@H](CC(N3CCOCC3)/C(C)=C\[C@@H](C)/C=C/C=C3\CO[C@@H]4[C@H](O)C(C)=C[C@@H](C(=O)O1)[C@]34O)O2 (some centres not stated) | > 100 nM |  | 6.25 p.p.m. |  | > 2.5 mg/kg |  |  |  |  |
| CC[C@H](C)[C@H]1O[C@]2(CC[C@@H]1C)C[C@@H]1C[C@@H](C/C=C(\C)[C@@H](Cl)[C@@H](C)/C=C/C=C3\CO[C@@H]4[C@H](O)C(C)=C[C@@H](C(=O)O1)[C@]34O)O2 |  |  |  |  |  | <1 p.p.m. | >0.1 p.p.m. | < 0.1 mg/kg |  |
| CC[C@H](C)[C@H]1O[C@]2(CC[C@@H]1C)C[C@@H]1C[C@@H](C/C=C(\C)[C@H](I)[C@@H](C)/C=C/C=C3\CO[C@@H]4[C@H](O)C(C)=C[C@@H](C(=O)O1)[C@]34O)O2 | 2.4 nM |  |  |  |  |  | 1.25 p.p.m. | 0.5 mg/kg |  |
| IVERMECTIN [listing 1 of 2 here] |  | 0.3 nM |  |  |  |  |  |  |  |
| CC[C@H](C)[C@H]1O[C@]2(CC[C@@H]1C)C[C@@H]1C[C@@H](C/C=C(\C)[C@H](F)[C@@H](C)/C=C/C=C3\CO[C@@H]4[C@H](O)C(C)=C[C@@H](C(=O)O1)[C@]34O)O2 | 0.3 nM |  | 0.01 p.p.m. | 0.5 p.p.m. | < 0.1 mg/kg |  |  |  |  |
| IVERMECTIN [listing 2 of 2 here] |  |  | 0.05 p.p.m. | 8 p.p.m. |  |  |  |  | 0.05 mg/kg |
| CC[C@H](C)[C@H]1O[C@]2(C=C[C@@H]1C)C[C@@H]1C[C@@H](C/C=C(\C)[C@@H](O[C@H]3C[C@H](OC)[C@@H](O[C@H]4C[C@H](OC)[C@@H](O)[C@H](C)O4)[C@H](C)O3)[C@@H](C)/C=C/C=C3\CO[C@@H]4[C@H](O)C(C)=C[C@@H](C(=O)O1)[C@]34O)O2 [ABAMECTIN COMPONENT B1A] |  | 0.1 nM | 0.05 p.p.m. | 8 p.p.m. | 0.03 mg/kg |  |  |  |  |

Further lines, with some results ahead:

| Ki [1] | Ki [5] | Molecule | ED90 (Tetranychus urticae [2]) | ED90 (Spodoptera eridania [3]) | ED90 [4] | ED90 (Spodoptera eridania [6]) | ED90 (Tetranychus urticae [7]) | ED90 [8] | ED90 [9] |
| --- | --- | --- | --- | --- | --- | --- | --- | --- | --- |
| 0.6 nM |  | CC[C@H](C)[C@H]1O[C@]2(CC[C@@H]1C)C[C@@H]1C[C@@H](C/C=C(\C)C(=O)[C@@H](C)/C=C/C=C3\CO[C@@H]4[C@H](O)C(C)=C[C@@H](C(=O)O1)[C@]34O)O2 |  |  |  | >0.5 p.p.m. | 6.25 p.p.m. | 0.5 mg/kg |  |
| 6.4 nM |  | CC[C@H](C)[C@H]1O[C@]2(CC[C@@H]1C)C[C@@H]1C[C@@H](C/C=C(\C)[C@@H](O)[C@@H](C)/C=C/C=C3\CO[C@@H]4[C@H](O)C(C)=C[C@@H](C(=O)O1)[C@]34O)O2 [IVM AGLYCONE] | 0.5 p.p.m. | >6.25 p.p.m. |  |  |  |  |  |
| 0.9 nM |  | CC[C@H](C)[C@H]1O[C@]2(CC[C@@H]1C)C[C@@H]1C[C@@H](C/C=C(\C)C[C@@H](C)/C=C/C=C3\CO[C@@H]4[C@H](O)C(C)=C[C@@H](C(=O)O1)[C@]34O)O2 | 0.05 p.p.m. | 0.5 p.p.m. | 0.06 mg/kg |  |  |  |  |
| 2.9 nM |  | CC[C@H](C)[C@H]1O[C@]2(CC[C@@H]1C)C[C@@H]1C[C@@H](C/C=C(\C)[C@H](OCOCCOC)[C@@H](C)/C=C/C=C3\CO[C@@H]4[C@H](O)C(C)=C[C@@H](C(=O)O1)[C@]34O)O2 |  |  |  | >0.25 p.p.m. | 0.01 p.p.m. | < 0.1 mg/kg |  |
| 1 nM |  | CC[C@H](C)[C@H]1O[C@]2(CC[C@@H]1C)C[C@@H]1C[C@@H](C/C=C(\C)[C@H](Cl)[C@@H](C)/C=C/C=C3\CO[C@@H]4[C@H](O)C(C)=C[C@@H](C(=O)O1)[C@]34O)O2 |  |  |  | 0.5 p.p.m. | 0.25 p.p.m. | 0.1 mg/kg |  |
| 0.6 nM |  | CC[C@H](C)[C@H]1O[C@]2(CC[C@@H]1C)C[C@@H]1C[C@@H](C/C=C(\C)[C@@H](OC)[C@@H](C)/C=C/C=C3\CO[C@@H]4[C@H](O)C(C)=C[C@@H](C(=O)O1)[C@]34O)O2 | 1 p.p.m. |  | 0.5 mg/kg |  |  |  |  |
| 0.2 nM |  | CC[C@H](C)[C@H]1O[C@]2(CC[C@@H]1C)C[C@@H]1C[C@@H](C/C=C(\C)[C@@H](F)[C@@H](C)/C=C/C=C3\CO[C@@H]4[C@H](O)C(C)=C[C@@H](C(=O)O1)[C@]34O)O2 | 0.05 p.p.m. | >0.5 p.p.m. | < 0.1 mg/kg |  |  |  |  |
| 2.7 nM |  | CC[C@H](C)[C@H]1O[C@]2(CC[C@@H]1C)C[C@@H]1C[C@@H](C/C=C(\C)[C@@H](OCOCCOC)[C@@H](C)/C=C/C=C3\CO[C@@H]4[C@H](O)C(C)=C[C@@H](C(=O)O1)[C@]34O)O2 |  |  |  | <1 p.p.m. | 0.05 p.p.m. | > 0.1 mg/kg |  |
|  | > 100 nM | CC[C@H](C)[C@H]1O[C@]2(CC[C@@H]1C)C[C@@H]1C[C@@H](CC(N(C)C(C)=O)/C(C)=C\[C@@H](C)/C=C/C=C3\CO[C@@H]4[C@H](O)C(C)=C[C@@H](C(=O)O1)[C@]34O)O2 (some centres not stated) | >6.25 p.p.m. |  | > 2.5 mg/kg |  |  |  |  |
|  | > 100 nM | CC[C@H](C)[C@H]1O[C@]2(CC[C@@H]1C)C[C@@H]1C[C@@H](CC(O)/C(C)=C\[C@@H](C)/C=C/C=C3\CO[C@@H]4[C@H](O)C(C)=C[C@@H](C(=O)O1)[C@]34O)O2 (some centres not stated) | >6.25 p.p.m. |  |  |  |  |  |  |
